Test results as given in ChEMBL document CHEMBL4680082 (J Med Chem, 2016).
Several values for one entry are separate records, joined by “and”; a condition that tells them apart may be missing. Equal entries are not always repeated.

Key:
[1] = biological target: T1, 5-hydroxytryptamine receptor 2C (Homo sapiens) (UniProt P28335); experiment: Agonist activity at human 5-HT2C receptor expressed in human Flp-In-293 cells assessed as induction of calcium flux incubated for 1 hr by Fluo-4 direct dye based FLIPR assay relative to 5-HT; format: functional, cell-based; settings: filed as agonist
T1 sequence (whole entry): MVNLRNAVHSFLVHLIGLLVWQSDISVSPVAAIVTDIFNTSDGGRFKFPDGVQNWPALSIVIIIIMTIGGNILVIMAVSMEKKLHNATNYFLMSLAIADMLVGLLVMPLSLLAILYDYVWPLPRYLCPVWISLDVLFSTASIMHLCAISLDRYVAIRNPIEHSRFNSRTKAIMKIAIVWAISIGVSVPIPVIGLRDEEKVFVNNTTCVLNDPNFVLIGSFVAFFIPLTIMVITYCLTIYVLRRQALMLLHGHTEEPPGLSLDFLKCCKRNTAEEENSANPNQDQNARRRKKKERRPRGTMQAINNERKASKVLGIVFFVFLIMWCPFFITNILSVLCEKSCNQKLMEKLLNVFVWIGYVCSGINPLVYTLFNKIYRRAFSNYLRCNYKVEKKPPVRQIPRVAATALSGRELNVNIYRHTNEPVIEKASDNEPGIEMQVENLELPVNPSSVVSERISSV

[2] = biological target: T2, 5-hydroxytryptamine receptor 2A (Homo sapiens, UniProt P28223)
[3] = biological target: T3, 5-hydroxytryptamine receptor 2C (Homo sapiens, UniProt P28335);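 also: Agonist-induced calcium flux in Flp-In-293 cells expressing the human receptor, read by FLIPR with Fluo-4 Direct dye after 1 hr incubation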
T3 sequence (P28335 whole entry): T1 sequence (whole entry)

[4] = biological target: T4, 5-hydroxytryptamine receptor 2B (Homo sapiens, UniProt P41595)
[5] = biological target: T4, 5-hydroxytryptamine receptor 2B; experiment: Agonist activity at human 5-HT2B receptor expressed in human Flp-In-293 cells assessed as induction of calcium flux incubated for 1 hr by Fluo-4 direct dye based FLIPR assay relative to 5-HT; format: functional, cell-based
[6] = biological target: T2, 5-hydroxytryptamine receptor 2A; experiment: Agonist activity at human 5-HT2A receptor expressed in human Flp-In-293 cells assessed as induction of calcium flux incubated for 1 hr by Fluo-4 direct dye based FLIPR assay relative to 5-HT; format: functional, cell-based
[7] = biological target: T4, 5-hydroxytryptamine receptor 2B; experiment: Agonist activity at human 5-HT2B receptor expressed in human Flp-In-293 cells assessed as induction of calcium flux by measuring log(Emax/EC50) incubated for 1 hr by Fluo-4 direct dye based FLIPR assay; format: functional, cell-based
[8] = biological target: T2, 5-hydroxytryptamine receptor 2A; experiment: Agonist activity at human 5-HT2A receptor expressed in human Flp-In-293 cells assessed as induction of calcium flux by measuring log(Emax/EC50) incubated for 1 hr by Fluo-4 direct dye based FLIPR assay; format: functional, cell-based
[9] = biological target: T1, 5-hydroxytryptamine receptor 2C (Homo sapiens); experiment: Agonist activity at human 5-HT2C receptor expressed in human Flp-In-293 cells assessed as induction of calcium flux by measuring log (Emax/EC50) incubated for 1 hr by Fluo-4 direct dye based FLIPR assay; format: functional, cell-based
[10] = biological target: T3, 5-hydroxytryptamine receptor 2C; experiment: Agonist activity at human 5-HT2C INI receptor expressed in human Flp-In-293 cells assessed as induction of calcium flux incubated for 1 hr by Fluo-4 direct dye based FLIPR assay; format: functional, cell-based
How it was run: (§1)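 Calcium flux in Flp-In-293 cells stably expressing the human 5-HT2C INI isoform, Fluo-4 Direct loading for 1 h at 37 °C. Drug dilutions identical to those in the parallel Tango assay, 300 s read at 1 read/s, normalized to % 5-HT. Triplicate, mean ± SEM (n = 3). Bias factors were calculated from change in relative activity, log(Emax/EC50).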

[11] = biological target: T1, 5-hydroxytryptamine receptor 2C (Homo sapiens); experiment: Agonist activity at human 5-HT2C INI receptor expressed in human Flp-In-293 cells assessed as induction of calcium flux incubated for 1 hr by Fluo-4 direct dye based FLIPR assay relative to 5-HT; format: functional, cell-based; settings: filed as agonist; how it was run: as §1
[12] = biological target: T1, 5-hydroxytryptamine receptor 2C (Homo sapiens); experiment: Agonist activity at human 5-HT2C INI receptor expressed in human HEK293 cells assessed as induction of beta-arrestin-2 recruitment incubated for 20 hrs by Tango assay relative to 5HT; format: cell-based
How it was run: (§2)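 Tango assay in HTLA cells (HEK line expressing TEV-fused β-arrestin-2 and tTA-driven luciferase) transfected with 5-HT2C INI–tTA fusion carrying a TEV site. Cells were stimulated with the same dilutions used for FLIPR, 20 h at 37 °C and 5% CO2, then lysed with Bright-Glo for 20 min at room temperature and read by luminescence. Data normalized to % 5-HT and fitted sigmoidally; n = 3 in triplicate. Bias from log(Emax/EC50).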

[13] = biological target: T3, 5-hydroxytryptamine receptor 2C; experiment: Agonist activity at human 5-HT2C INI receptor expressed in human HEK293 cells assessed as induction of beta-arrestin-2 recruitment incubated for 20 hrs by Tango assay; format: cell-based; how it was run: as §2

T4 sequence (P41595 whole entry): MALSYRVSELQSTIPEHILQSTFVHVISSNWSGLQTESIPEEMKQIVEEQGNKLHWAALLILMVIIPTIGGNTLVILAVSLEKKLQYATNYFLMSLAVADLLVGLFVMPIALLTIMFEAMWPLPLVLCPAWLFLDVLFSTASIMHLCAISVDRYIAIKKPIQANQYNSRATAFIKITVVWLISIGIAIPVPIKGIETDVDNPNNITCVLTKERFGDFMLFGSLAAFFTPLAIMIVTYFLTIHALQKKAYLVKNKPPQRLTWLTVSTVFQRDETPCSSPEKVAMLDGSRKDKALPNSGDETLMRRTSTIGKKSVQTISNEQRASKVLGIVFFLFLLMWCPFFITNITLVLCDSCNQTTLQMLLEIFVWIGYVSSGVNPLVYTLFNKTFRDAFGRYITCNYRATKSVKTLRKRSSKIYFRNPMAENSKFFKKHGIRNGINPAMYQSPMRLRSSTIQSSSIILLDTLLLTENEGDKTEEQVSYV
T2 sequence (P28223 whole entry): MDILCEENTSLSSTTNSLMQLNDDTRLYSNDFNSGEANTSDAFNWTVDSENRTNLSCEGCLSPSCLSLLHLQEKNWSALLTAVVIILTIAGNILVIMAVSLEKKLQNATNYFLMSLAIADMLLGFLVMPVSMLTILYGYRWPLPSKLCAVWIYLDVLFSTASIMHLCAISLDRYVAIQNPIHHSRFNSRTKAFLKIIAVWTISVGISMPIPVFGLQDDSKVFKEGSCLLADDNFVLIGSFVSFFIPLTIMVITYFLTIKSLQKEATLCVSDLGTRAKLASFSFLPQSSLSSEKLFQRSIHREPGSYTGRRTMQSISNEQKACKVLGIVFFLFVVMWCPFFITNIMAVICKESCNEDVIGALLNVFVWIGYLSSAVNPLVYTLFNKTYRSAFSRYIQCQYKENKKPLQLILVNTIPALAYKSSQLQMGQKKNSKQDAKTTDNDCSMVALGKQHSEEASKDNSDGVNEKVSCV

Row | SMILES | Emax [1] [%] | EC50 [2] | EC50 [3] | EC50 [4] | other results
1 | C=C(C)COc1ccc2occc2c1[C@H]1C[C@@H]1CN | 99 | 0.26 µM | 0.025 µM | 0.15 µM | Emax ([5]; filed as agonist): 40%
2 | CCCOc1ccc2oc(CC)cc2c1[C@H]1C[C@@H]1CN | – | – | 0.081 µM | – | –
3 | CCc1cc2c([C@@H]3C[C@H]3CN)c(OCCF)ccc2o1 | 84 | – | 0.081 µM | – | –
4 | C=C(F)COc1ccc2occc2c1[C@@H]1C[C@H]1CN | 93 | – | 0.099 µM | 0.585 µM | Emax [5]: 29%
5 | CCOc1ccc2occc2c1[C@H]1C[C@@H]1CN | 106 | 0.111 µM | 0.0026 µM | 0.084 µM | Emax ([6]; filed as agonist): 74%
6 | COc1ccc2c(c1[C@@H]1C[C@H]1CN)CCO2 | 102 | 0.295 µM | 0.019 µM | 0.279 µM | log(ratio) [7]: 6.21; log(ratio) [8]: 6.35; Emax ([6]; filed as agonist): 66%; log(ratio) [9]: 7.73; Emax ([5]; filed as agonist): 45%
7 | CCc1cc2c([C@H]3C[C@@H]3CN)c(OCCF)ccc2o1 | 106 | 2.21 µM | 0.011 µM | 0.55 µM | EC50 [10]: 0.022 µM; Emax [11]: 93%; Emax ([12]; filed as agonist): 50%; EC50 ([13]; read-out: EC50): 0.096 µM
8 | CCOc1ccc2oc(CC)cc2c1[C@@H]1C[C@H]1CN | 76 | – | 0.115 µM | – | –
9 | CCCOc1ccc2c(c1[C@H]1C[C@@H]1CN)CCO2 | 104 | 0.749 µM | 0.02 µM | 0.258 µM | –
10 | CC(C)Oc1ccc2occc2c1[C@H]1C[C@@H]1CN | 99 | 0.298 µM | 0.0062 µM | 0.174 µM | log(ratio) [7]: 6.35; log(ratio) [8]: 6.42; Emax ([6]; filed as agonist): 79%; log(ratio) [9]: 8.2; Emax [5]: 39%
11 | NC[C@H]1C[C@@H]1c1c(OCCF)ccc2c1CCO2 | 76 | 2.32 µM | 0.073 µM | – | EC50 [10]: 0.041 µM; Emax [11]: 93%; Emax ([6]; filed as agonist): 63%; Emax ([12]; filed as agonist): 42%; EC50 ([13]; read-out: EC50): 0.318 µM; EC50 ([13]; read-out: pEC50 (converted)): 0.324 µM
12 | NC[C@@H]1C[C@H]1c1c(OCC2CC2)ccc2occc12 | 87 | – | 0.113 µM | 0.513 µM and 0.524 µM | Emax [5]: 27%
13 | C=C(C)COc1ccc2occc2c1[C@@H]1C[C@H]1CN | 70 | – | 0.261 µM | 0.733 µM | Emax [5]: 33%
14 | NC[C@@H]1C[C@H]1c1c(OCCF)ccc2occc12 | 98 | 0.393 µM | 0.033 µM | 0.448 µM | Emax [6]: 22%; Emax [5]: 34%
15 | NC[C@@H]1C[C@H]1c1c(OCCF)ccc2c1CCO2 | 79 | 1.96 µM | 0.302 µM | – | Emax ([6]; filed as agonist): 55%
16 | COc1ccc2occc2c1[C@@H]1C[C@H]1CN | 96 | 0.109 µM | 0.00676 µM and 0.0066 µM | 0.725 µM | log(ratio) [7]: 5.88; log(ratio) [8]: 6.78; Emax ([6]; filed as agonist): 66%; log(ratio) [9]: 8.16; Emax ([5]; filed as agonist): 55%
17 | NC[C@@H]1C[C@H]1c1c(OCC2CC2)ccc2c1CCO2 | 65 | – | 0.283 µM | – | –
18 | CCc1cc2c([C@@H]3C[C@H]3CN)c(OC)ccc2o1 | 88 | – | 0.101 µM | – | –
19 | CCCOc1ccc2occc2c1[C@H]1C[C@@H]1CN | 98 | 0.392 µM | 0.01 µM | – | –
20 | C=CCOc1ccc2oc(CC)cc2c1[C@H]1C[C@@H]1CN | – | – | 0.023 µM | 0.433 µM | EC50 [10]: 0.025 µM; EC50 ([13]; read-out: EC50): 0.03 µM

Row | SMILES | Emax [1] [%] | EC50 [2] | EC50 [3] | EC50 [4] | other results
21 | C=C(F)COc1ccc2occc2c1[C@H]1C[C@@H]1CN | 103 | 0.358 µM | 0.0092 µM | 0.128 µM | Emax [5]: 38%
22 | C=CCOc1ccc2occc2c1[C@H]1C[C@@H]1CN | 103 | 0.213 µM | 0.0053 µM | 0.348 µM | EC50 [10]: 0.0087 µM; Emax [11]: 92%; Emax [12]: 25%; EC50 ([13]; read-out: EC50): 0.02 µM
23 | COc1ccc2occc2c1[C@H]1C[C@@H]1CN | 93 | 0.037 µM | 0.0016 µM | 0.111 µM | log(ratio) [7]: 6.76; log(ratio) [8]: 7.37; Emax ([6]; filed as agonist): 86%; log(ratio) [9]: 8.76; Emax ([5]; filed as agonist): 64%
24 | NC[C@H]1C[C@@H]1c1c(OCC2CC2)ccc2c1CCO2 | 95 | 0.754 µM | 0.026 µM | 0.269 µM | –
25 | CC(C)Oc1ccc2occc2c1[C@@H]1C[C@H]1CN | 97 | 0.938 µM | 0.021 µM | 0.453 µM | log(ratio) [7]: 5.74; log(ratio) [8]: 5.61; Emax [6]: 38%; log(ratio) [9]: 7.66; Emax [5]: 25%
26 | CCOc1ccc2c(c1[C@H]1C[C@@H]1CN)CCO2 | 106 | 0.113 µM | 0.0027 µM | 0.0589 µM and 0.054 µM | log(ratio) [7]: 7.03; log(ratio) [8]: 6.86; Emax ([6]; filed as agonist): 81%; log(ratio) [9]: 8.59; Emax ([5]; filed as agonist): 58%
27 | CCOc1ccc2occc2c1[C@@H]1C[C@H]1CN | 107 | 0.585 µM | 0.026 µM | – | Emax [6]: 15%
28 | C=CCOc1ccc2c(c1[C@@H]1C[C@H]1CN)CCO2 | 90 | – | 0.094 µM | – | –
29 | C=CCOc1ccc2c(c1[C@H]1C[C@@H]1CN)CCO2 | 101 | 0.618 µM | 0.011 µM | 0.258 µM | EC50 [10]: 0.026 µM; Emax [11]: 93%; Emax [12]: 35%; EC50 ([13]; read-out: EC50): 0.267 µM
30 | NC[C@H]1C[C@@H]1c1c(OCC2CC2)ccc2occc12 | 99 | 0.456 µM | 0.012 µM | 0.18 µM | Emax [5]: 27%
31 | COc1ccc2c(c1[C@H]1C[C@@H]1CN)CCO2 | 101 | 0.117 µM | 0.0089 µM | 0.077 µM | log(ratio) [7]: 6.96; log(ratio) [8]: 6.89; Emax ([6]; filed as agonist): 90%; log(ratio) [9]: 8.05; Emax ([5]; filed as agonist): 70%
32 | CCc1cc2c([C@@H]3C[C@H]3CN)c(OCC3CC3)ccc2o1 | 69 | – | 0.446 µM | – | –
33 | C[C@H]1CNCCc2ccc(Cl)cc21 | – | – | – | – | Emax ([12]; filed as agonist): 91%
34 | CCOc1ccc2c(c1[C@@H]1C[C@H]1CN)CCO2 | 105 | 0.976 µM | 0.041 µM | 0.781 µM | log(ratio) [7]: 5.58; log(ratio) [8]: 5.55; Emax [6]: 35%; log(ratio) [9]: 7.41; Emax [5]: 30%
35 | CCc1cc2c([C@H]3C[C@@H]3CN)c(OC)ccc2o1 | 101 | 0.939 µM | 0.0027 µM | 0.06 µM | –
36 | CCOc1ccc2oc(CC)cc2c1[C@H]1C[C@@H]1CN | 100 | 2.63 µM and 2.6 µM | 0.015 µM | 0.309 µM | –
37 | CCCOc1ccc2c(c1[C@@H]1C[C@H]1CN)CCO2 | 94 | – | 0.096 µM | – | –
38 | CCc1cc2c([C@H]3C[C@@H]3CN)c(OCC3CC3)ccc2o1 | 101 | – | 0.138 µM | – | –
39 | CCCOc1ccc2occc2c1[C@@H]1C[C@H]1CN | 88 | – | 0.087 µM | – | –
40 | C=CCOc1ccc2occc2c1[C@@H]1C[C@H]1CN | 101 | – | 0.056 µM | – | –
